Experimental data of several laboratories.
Protocols differ between the studies behind these lines. pIC50: −log10 of the molar value.
Target: Cholinesterase (BCHE, Homo sapiens, UniProt P06276)
Observed: enzyme activity
Mode: inhibitor

`COc1ccc(S(=O)(=O)Oc2cccc(C=NNC(=O)c3ccc(F)cc3)c2)cc1` gave a pIC50 of 6.95 (Ellman).
For `O=[N+]([O-])c1c[nH]c(-c2n[nH]c(=S)n2/N=C/c2ccc(Oc3ccccc3)cc2)c1`, the pIC50 was 4.68 (Ellman).
`COc1cccc(C=NNC(=O)c2cc(-c3cn(C)c4ccccc34)on2)c1` has a pIC50 of less than 4.00.
For `O=[N+]([O-])c1c[nH]c(-c2n[nH]c(=S)n2/N=C/c2ccc(Br)c(Br)c2)c1`, the pIC50 was 4.55 (Ellman).
`Cn1cc(-c2cc(C(=O)NN=Cc3ccncc3)no2)c2ccccc21` has a pIC50 of less than 4.00.
`C#CCN(C)CCCCCCOCc1ccc(CN(C)c2c3c(nc4ccccc24)CCCC3)cc1` has a pIC50 of 6.37 (Ellman).
For `O=[N+]([O-])c1c[nH]c(-c2n[nH]c(=S)n2/N=C/c2c(O)cc(O)cc2O)c1`, the pIC50 was 5.17 (Ellman).
For `COc1ccccc1C=NNC(=O)c1cc(-c2cn(C)c3ccccc23)on1`, the pIC50 was less than 4.00.
With `CN(C)c1ccc(/C=N/n2c(-c3cc([N+](=O)[O-])c[nH]3)n[nH]c2=S)c(O)c1` the pIC50 was 4.65 (Ellman).
The pIC50 of `C#CCN(C)CCCCCCCCOc1cccc(CN(C)c2c3c(nc4ccccc24)CCCC3)c1` is reported as 6.04 (Ellman).
With `O=[N+]([O-])c1c[nH]c(-c2n[nH]c(=S)n2/N=C/c2cc(Cl)cc(Cl)c2)c1` the pIC50 was 4.84 (Ellman).
For `C#CCN(C)CCOc1cccc(CN(C)c2c3c(nc4ccccc24)CCCC3)c1`, the pIC50 was 5.70 (Ellman).
With `Cn1cc(-c2cc(C(=O)NN=Cc3cccc(Br)c3)no2)c2ccccc21` the pIC50 was less than 4.00.
`COc1ccc(S(=O)(=O)Oc2cc(OC)ccc2C=NNC(=O)c2ccc(F)cc2)cc1` has a pIC50 of 6.95 (Ellman).
With `Cc1ccc(CN2CCN(Cc3nnc(-c4ccccc4)o3)CC2)cc1` the pIC50 was less than 5.00 (Ellman).
For `COc1ccc(S(=O)(=O)Oc2ccccc2C=NNC(=O)c2ccc(F)cc2)cc1`, the pIC50 was 6.94 (Ellman).
For `C#CCN(C)CCCCOc1cccc(CN(C)c2c3c(nc4ccccc24)CCCC3)c1`, the pIC50 was 6.43 (Ellman).
`COc1cccc(C=NNC(=O)c2cc(-c3cn(C)c4ccccc34)on2)c1OC` gave a pIC50 of less than 4.00.
`C#CCN(C)CCCCCCOCc1ccc(CN(C)c2c3c(nc4ccc(C)cc24)CCCC3)cc1` gave a pIC50 of 5.90 (Ellman).
The pIC50 of `O=[N+]([O-])c1c[nH]c(-c2n[nH]c(=S)n2/N=C/c2ccc(F)c(O)c2)c1` is reported as 5.01 (Ellman).
`C#CCN(C)CCCCCCOc1cccc(CN(C)c2c3c(nc4ccccc24)CCCC3)c1` gave a pIC50 of 6.49 (Ellman).
`O=[N+]([O-])c1c[nH]c(-c2n[nH]c(=S)n2/N=C/c2ccc(Br)c(Cl)c2)c1` has a pIC50 of 4.64 (Ellman).
